Bioassay records (PubChem BioAssay)
RBBP9 inhibitor: blocks human serine hydrolase RBBP9 | recombinant RBBP9, FP-Rh probe fluorescence polarization | inhibition, % at 7.94 µM | 220,000 compounds, 0.2% hits | AID 1515;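 active = inhibition above the campaign mean of all tested compounds plus 3 SD, cut at about 14% in these data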
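System: RBBP9 protein | Quantity: 2.5 µM RBBP9 dispensing solution, before mixing | Reagent: FP-Rh probe, 375 nM dispensing solution | Timing: Enzyme-compound preincubation 30 min, then probe labeling 45 min, 25 °C | Measured by: Fluorescence polarization | Read-out: % inhibition | Replication: One well per compound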
LEDGF integ inh: blocks HIV-1 LEDGF/p75-dependent DNA integration. AID 743269. 370,000 compounds, 0.64% hits. inhibition, % at 3.7 µM. TR-FRET IN-LEDGF/p75 DNA integration, Eu/Cy5;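 active = inhibition above the screen-wide mean plus 3 SD, cut at about 13% in these data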;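 also: signal is the Cy5 over europium emission ratio at 671 and 618 nm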
UHRF1 MBD2 ctr: human UHRF1 methylated DNA binding inhibitors; Q96T88; UHRF1 binding to methylated oligo, TR-FRET; inhibition, % at 4.4 µM; 370,000 compounds, 0.75% hits; AID 687016; in the data active = inhibition above about 21%;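 also: UHRF1 SRA domain binding a hemimethylated CpG hairpin DNA probe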
ABHD5 PLIN5 PPI: blocks binding of human ABHD5 to perilipin-5 | Split G. princeps luciferase complementation, luminescence, 4 h | inhibition, % at 4 µM | 360,000 compounds, 0.78% hits | AID 602281;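 active = inhibition above the mean inhibition across every tested compound plus 3 SD, cut at about 22% in these data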
PRMT1 inh: PRMT1 (human) inhibition, primary screen. recombinant PRMT1, activity-based probe fluorescence polarization. inhibition, % at 2.79 µM. 370,000 compounds, 1.3% hits;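 active = inhibition above about 21% made by adding two undisclosed values, limit read from the data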
Target sequence (Q99873 whole entry, looked up): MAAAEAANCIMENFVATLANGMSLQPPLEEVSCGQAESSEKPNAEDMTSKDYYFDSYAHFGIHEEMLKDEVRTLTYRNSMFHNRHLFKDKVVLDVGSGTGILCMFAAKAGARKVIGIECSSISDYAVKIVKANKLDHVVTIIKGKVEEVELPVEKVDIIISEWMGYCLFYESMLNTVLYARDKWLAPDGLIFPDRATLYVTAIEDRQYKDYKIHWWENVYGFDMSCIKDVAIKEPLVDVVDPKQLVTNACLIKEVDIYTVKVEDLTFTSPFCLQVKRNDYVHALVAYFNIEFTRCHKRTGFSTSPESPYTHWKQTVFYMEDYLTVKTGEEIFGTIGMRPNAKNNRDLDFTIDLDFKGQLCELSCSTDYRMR
MBD2 DNA inh: MBD2-methylated oligo binding inhibition; inhibition, % at 4.4 µM; AID 686964; TR-FRET, MBD2 binding to methylated oligonucleotide; 370,000 compounds, 0.31% hits; Q9UBB5; in the data active = inhibition above about 13%
ABHD5-PLIN5 conf: confirmation of human ABHD5-PLIN5 interaction inhibitors; shares compounds with ABHD5 PLIN5 PPI; biochemical ABHD5-PLIN5 interaction, luminescence; inhibition, % at 4 µM; 2,200 compounds, 67% hits; AID 651612; in the data active = inhibition above about 23%
HNF4 split-luc: active in HNF4 split-luciferase counter-screen for ABHD5-PLIN5 inhibitors | inhibition, % at 4 µM | 2,200 compounds, 77% hits | HNF4 dimerization, luminescence, biochemical | shares compounds with ABHD5 PLIN5 PPI;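 active = mean inhibition across replicate wells exceeding the computed hit threshold, cut at about 13% in these data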;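 also: light from luciferase halves that rejoin when HNF4 fusion proteins dimerize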
Numbers stand for hits; – = inactive; · = not tested or not shown. In the library only some 3.1% were active in any assay of this set; here they are far more common.

SMILES	RBBP9 inhibitor	LEDGF integ inh	UHRF1 MBD2 ctr	ABHD5 PLIN5 PPI	PRMT1 inh	MBD2 DNA inh	ABHD5-PLIN5 conf	HNF4 split-luc
C#CCOc1c(/C=C\c2nc(O)c([N+](=O)[O-])c(=O)[nH]2)cc(Br)cc1OC	·	–	–	46	–	–	83	74
Cc1ccc2sc(N(CCCN(C)C)C(=O)c3ccc(Br)s3)nc2c1C	–	–	–	26.8	–	–	–	–
CCN1/C(=C/C=C/c2oc3ccc(-c4ccccc4)cc3[n+]2CC)Oc2ccc(-c3ccccc3)cc21	–	–	–	37	–	–	92	60
CCc1nc2c(OCc3cc(Cl)cc(Cl)c3)cccn2c1N(C)C(=O)c1ccccc1F	·	–	–	–	–	–	·	·
O=S1(=O)c2c(NCc3ccco3)cccc2Oc2ccccc2CN1Cc1cn(Cc2ccccc2C(F)(F)F)nn1	·	–	–	·	–	–	·	·
CC1=NOC(=O)/C1=C\c1ccc(-c2cccc(Cl)c2)o1	–	·	·	51	·	·	99	106
COc1ccc(C2=CC(=O)N(Nc3ccccc3)C2=O)cc1	–	–	–	88	–	–	86	88
O=C(NCCc1nnc2ccc(NCc3ccccc3Cl)nn12)c1ccccc1	–	–	–	52	–	–	–	–
O=C1C=C(c2ccccc2)C(=O)N1Nc1ccccc1	–	–	–	86	22	–	100	107
CC(C)c1[nH]nc2c1C1(CCN(Cc3ccccc3)CC1)C(C#N)=C(N)O2	–	–	–	–	–	–	·	·
O=C(O)c1ccccc1C(=O)c1ccc(Br)s1	–	–	–	–	–	–	·	·
CC(O)CNc1cc(N)c([N+](=O)[O-])cc1[N+](=O)[O-] (configuration not stated)	–	–	–	24	–	–	–	–
Cc1cccc(C(=O)NCCCn2ccnc2)c1C	·	–	–	102	–	–	–	–
CCOC(=O)C1=C(C(=O)OCC)C2N(Cc3ccccc3)c3ccccc3[C@@]23C[C@@H](C(=O)OC)N(S(=O)(=O)c2ccc(C(F)(F)F)cc2)C3=N1 (some centres not stated)	·	–	–	·	–	–	·	·
CC(=C/C(=O)O)/C=C/c1ccco1	–	–	–	25	–	–	–	17
O=C(O)C1CCN(C(=O)c2ccccc2C(=O)N2CCC(C(=O)O)CC2)CC1	–	–	–	–	–	–	·	·
C[C@H]1[C@@H](NC(=O)Cc2ccsc2)CC[C@@]23CCCN2C(=O)CCC[C@@H]13	·	–	–	·	–	–	·	·
CC(=O)Oc1c(Cl)c(N2CCOCC2)c(OC(C)=O)c2ccccc12	–	–	–	36	–	–	79	–
CCOC(=O)c1c(SC)n(-c2ccccc2)c(=S)n(-c2ccccc2)c1=O	·	–	–	–	–	–	·	·
CC(CCc1ccco1)NC(=O)CCc1nnc2ccc(NCc3ccccc3Cl)nn12 (configuration not stated)	·	–	–	43	–	–	40	·
CN(C)CCCN(C(=O)c1ccc2c(c1)OCCO2)c1nc2ccc(Cl)cc2s1	·	–	–	–	–	–	·	·
Cc1ccc(C(=O)N(CCCN(C)C)c2nc3ccc(Cl)cc3s2)cc1C	–	–	–	28.4	–	–	–	–
COc1ccc(-n2c(=O)cc(N3CC(C)OC(C)C3)[nH]c2=O)cc1 (configuration not stated)	–	–	–	37	–	–	–	–
COc1cc(OC)c(OC)cc1/C=C1\CCC/C(=C\c2cc(OC)c(OC)cc2OC)C1=O	·	–	–	–	–	–	·	·
CCCC[C@@H]1C(=O)N2N=Cc3cscc3[C@H]2N2N=Cc3cscc3[C@@H]12	·	–	–	·	–	–	·	·
Cc1ccc(C(=O)CC(C(=O)O)n2cnc([N+](=O)[O-])n2)cc1 (configuration not stated)	–	–	–	55	–	–	29	58
